The values below come from ChEMBL document CHEMBL4011658 (J Med Chem, 2017).

Molecules are shown by their SMILES. In brackets after ≈: the same amount, converted by molar mass. Activity calls are given as the source filed them. The rule behind the calls is not given here. Residues, ends and D or L forms follow the SMILES beside them. *: point of attachment. Boc = CC(C)(C)OC(=O)*; NHBn = c1ccc(CN*)cc1 Bounds are passed on as bounds.

One series deals with Cryptococcus neoformans. Put plainly: Antifungal activity against Cryptococcus neoformans ATCC 90113 after 70 to 74 hrs by alamar blue dye based CLSI method. The series is classed as functional.
A further series has as its system SK-OV-3. The series can be described thus: Cytotoxicity against human SKOV3 cells assessed as reduction in cell viability after 48 hrs by neutral red uptake assay. The series is classed as cell-based. As to conditions: sk-ov-3, 48 h. The method, boiled down: (§1)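 Cells seeded at 25 000 per well and grown 24 h to confluence, then exposed to peptides up to 10 μg/mL for 48 h; viability by modified neutral red uptake; doxorubicin positive control, DMSO negative control.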

The subject of another series is SK-MEL. The series can be described thus: Cytotoxicity against human SK-MEL cells assessed as reduction in cell viability after 48 hrs by neutral red uptake assay. The series is classed as cell-based. The method, boiled down: as §1
The subject of the next series is BT-549. Put plainly: Cytotoxicity against human BT549 cells assessed as reduction in cell viability after 48 hrs by neutral red uptake assay. The series is classed as cell-based. The conditions noted are these: bt-549, 48 h. Put shortly:
as §1

Another series concerns LLC-PK1. Put plainly: Cytotoxicity against pig LLC-PK1 cells assessed as reduction in cell viability after 48 hrs by neutral red uptake assay. As to conditions: llc-pk1, 48 h. The series is classed as cell-based, Sus scrofa. Put shortly: as §1
The subject of the next series is Vero. Put plainly: Cytotoxicity against African green monkey Vero cells assessed as reduction in cell viability after 48 hrs by neutral red uptake assay. The conditions noted are these: chlorocebus sabaeus. The class given is cell-based. The method, boiled down: as §1
The test system of another series is Escherichia coli. Put plainly: Antibacterial activity against Escherichia coli ATCC 35218 after 16 to 20 hrs by alamar blue dye based CLSI method. The series is classed as functional.
For the next series, the system named is Candida. Put plainly: Antifungal activity against Candida. The class given is functional.
For the next series, the system named is Aspergillus. The series can be described thus: Antifungal activity against Aspergillus. The class given is functional.
The nature of series [1]: Selectivity index, ratio of cytotoxicity against human SKOV3 cells to IC50 for Cryptococcus neoformans ATCC 90113. The series is classed as toxicity, cell-based. The conditions noted are these: read-out: Selectivity Index.
The nature of series [2]: Selectivity index, ratio of cytotoxicity against human SK-MEL cells to IC50 for Cryptococcus neoformans ATCC 90113. The series is classed as toxicity, cell-based. The conditions noted are these: read-out: Selectivity Index.
A short description of series [3]: Selectivity index, ratio of cytotoxicity against human BT549 cells to IC50 for Cryptococcus neoformans ATCC 90113. The class given is toxicity, cell-based. As to conditions: read-out: Selectivity Index.
Series [4] is described as follows: Selectivity index, ratio of cytotoxicity against pig LLC-PK1 cells to IC50 for Cryptococcus neoformans ATCC 90113. The class given is toxicity, cell-based. The conditions noted are these: read-out: Selectivity Index.
The nature of series [5]: Selectivity index, ratio of cytotoxicity against African green monkey VERO cells to IC50 for Cryptococcus neoformans ATCC 90113. The series is classed as toxicity, cell-based. As to conditions: read-out: Selectivity Index.

The IC50 is the concentration that inhibits the measured activity by half. With `CC(C)(C)OC(=O)N[C@@H](Cc1c[nH]c(-c2ccc(-c3ccccc3)cc2)n1)C(=O)N[C@@H](Cc1c[nH]c2ccccc12)C(=O)N[C@@H](Cc1c[nH]c(-c2ccc(-c3ccccc3)cc2)n1)C(=O)NCc1ccccc1`, the IC50 in the series on Cryptococcus neoformans was over 20 µg/mL. In addition, the Activity in the series with SK-OV-3, in the series on SK-MEL, in the series on BT-549, in the series with LLC-PK1 and with Vero was over 10 µg/mL throughout. In addition, the outcome in the series on Escherichia coli, with Candida and in the series with Aspergillus was inactive.
The MFC is the lowest tested concentration that kills the fungus rather than only halting it. One may read the MIC as the lowest concentration that inhibits growth of the organism. `N[C@@H](Cc1c[nH]c(-c2ccc(-c3ccccc3)cc2)n1)C(=O)N[C@@H](Cc1c[nH]c2ccccc12)C(=O)N[C@@H](Cc1c[nH]c(-c2ccc(-c3ccccc3)cc2)n1)C(=O)NCc1ccccc1`: in the series with Cryptococcus neoformans, half-maximal inhibition (IC50) was put at 1.4 µg/mL (≈ 1.61 µM). In the series with Cryptococcus neoformans, this compound showed a minimum fungicidal concentration (MFC) of 2.5 µg/mL (≈ 2.87 µM). Further, 2.5 µg/mL (≈ 2.87 µM) was the least that counted as inhibitory against Cryptococcus neoformans (MIC). The Activity with SK-OV-3, in the series with SK-MEL, in the series with BT-549, in the series with LLC-PK1 and in the series on Vero was over 10 µg/mL in each case. For the same compound, the selectivity ratio in series [1], in series [2], in series [3], in series [4] and in [5] was over 7.1 each time. Further, the result in the series on Escherichia coli, with Candida and in the series with Aspergillus was inactive.
In turn, `CC(C)(C)OC(=O)N[C@@H](Cc1cnc[nH]1)C(=O)N[C@@H](Cc1c[nH]c2ccccc12)C(=O)N[C@@H](Cc1cnc[nH]1)C(=O)NCc1ccccc1` (Boc-His-Trp-His-NHBn) gave an MFC in the series on Cryptococcus neoformans of 1.25 µg/mL (≈ 1.87 µM). This compound yielded an MIC in the series on Cryptococcus neoformans of 1.25 µg/mL (≈ 1.87 µM). In addition, the Activity in the series on SK-OV-3, in the series with SK-MEL, in the series with BT-549, in the series on LLC-PK1 and in the series with Vero was over 10 µg/mL each time. Besides, the selectivity ratio in [1], in [2], in series [3], in series [4] and in series [5] was over 12.5 each time. Besides, the result in the series on Escherichia coli, with Candida and in the series with Aspergillus was inactive.
On to `COc1ccc(-c2nc(C[C@H](NC(=O)[C@H](Cc3c[nH]c4ccccc34)NC(=O)[C@@H](N)Cc3c[nH]c(-c4ccc(OC)cc4)n3)C(=O)NCc3ccccc3)c[nH]2)cc1`, for which inhibition in the series on Cryptococcus neoformans was half-maximal at 7.2 µg/mL (≈ 9.23 µM) (IC50). Besides, in the series with Cryptococcus neoformans, the MFC is over 20 µg/mL. The compound further had an MIC against Cryptococcus neoformans of over 20 µg/mL. Further, the Activity in the series with SK-OV-3, in the series with SK-MEL, in the series with BT-549, with LLC-PK1 and with Vero was over 10 µg/mL throughout. In addition, the selectivity ratio in [1], in series [2], in series [3], in [4] and in series [5] was over 1.4 in each case. The result with Escherichia coli, in the series on Candida and in the series on Aspergillus was inactive.
The compound `COC(=O)[C@H](Cc1c[nH]c(-c2ccc(C(C)(C)C)cc2)n1)NC(=O)[C@H](Cc1c[nH]c2ccccc12)NC(=O)[C@H](Cc1c[nH]c(-c2ccc(C(C)(C)C)cc2)n1)NC(=O)OC(C)(C)C` showed an IC50 in the series with Cryptococcus neoformans of 1.27 µg/mL (≈ 1.48 µM). In the series on Cryptococcus neoformans, this compound returned an MFC of 5 µg/mL (≈ 5.83 µM). For the same compound, the MIC in the series with Cryptococcus neoformans was 5 µg/mL (≈ 5.83 µM). Besides, the Activity in the series with SK-OV-3, in the series with SK-MEL, in the series with BT-549, in the series on LLC-PK1 and in the series with Vero was over 10 µg/mL throughout. Moreover, the selectivity ratio in series [1], in series [2], in series [3], in series [4] and in [5] was over 7.9 in each case. Also, the result in the series on Escherichia coli, in the series with Candida and in the series on Aspergillus was inactive.
For the compound `COC(=O)[C@H](Cc1c[nH]c(-c2ccc(-c3ccccc3)cc2)n1)NC(=O)[C@H](Cc1c[nH]c2ccccc12)NC(=O)[C@H](Cc1c[nH]c(-c2ccc(-c3ccccc3)cc2)n1)NC(=O)OC(C)(C)C`, the IC50 with Cryptococcus neoformans was over 20 µg/mL. For the same compound, the Activity with SK-OV-3, with SK-MEL, in the series with BT-549, with LLC-PK1 and in the series with Vero was over 10 µg/mL each time. The outcome in the series on Escherichia coli, in the series on Candida and in the series on Aspergillus was inactive.
In the series on Cryptococcus neoformans, `COC(=O)[C@H](Cc1c[nH]c(-c2ccccc2)n1)NC(=O)[C@H](Cc1c[nH]c2ccccc12)NC(=O)[C@H](Cc1c[nH]c(-c2ccccc2)n1)NC(=O)OC(C)(C)C` returned an IC50 of 9.14 µg/mL (≈ 12.3 µM). In the series with Cryptococcus neoformans, this compound came in with an MFC of over 20 µg/mL. In the series on Cryptococcus neoformans, this compound had a minimal inhibitory concentration (MIC) of over 20 µg/mL. Besides, the Activity in the series on SK-OV-3, with SK-MEL, with BT-549, in the series with LLC-PK1 and in the series on Vero was over 10 µg/mL throughout. Further, the selectivity ratio in series [1], in [2], in series [3], in [4] and in series [5] was over 1.1 throughout. In addition, the outcome in the series on Escherichia coli, in the series with Candida and in the series on Aspergillus was inactive.
In turn, `COC(=O)[C@H](Cc1c[nH]cn1)NC(=O)[C@H](Cc1c[nH]c2ccccc12)NC(=O)[C@@H](N)Cc1c[nH]cn1` (H-His-Trp-His-OMe) gave an IC50 with Cryptococcus neoformans of 9.81 µg/mL (≈ 19.9 µM). This compound came in with an MFC with Cryptococcus neoformans of 20 µg/mL (≈ 40.6 µM). Besides, the MIC against Cryptococcus neoformans was 20 µg/mL (≈ 40.6 µM). Besides, the Activity in the series with SK-OV-3, in the series on SK-MEL, with BT-549, in the series on LLC-PK1 and in the series on Vero was over 10 µg/mL in each case. Also, the selectivity ratio in series [1], in series [2], in series [3], in series [4] and in [5] was over 1 in each case. The outcome in the series with Escherichia coli, with Candida and in the series on Aspergillus was inactive.
As for `N[C@@H](Cc1cnc[nH]1)C(=O)N[C@@H](Cc1c[nH]c2ccccc12)C(=O)N[C@@H](Cc1cnc[nH]1)C(=O)NCc1ccccc1` (H-His-Trp-His-NHBn), the MFC against Cryptococcus neoformans was found to be 10 µg/mL (≈ 17.6 µM). The compound also gave an MIC against Cryptococcus neoformans of 10 µg/mL (≈ 17.6 µM). For the same compound, the Activity with SK-OV-3, with SK-MEL, with BT-549, in the series on LLC-PK1 and in the series with Vero was over 10 µg/mL in each case. For the same compound, the selectivity ratio in series [1], in series [2], in [3], in [4] and in series [5] was over 1.2 each time. The result in the series with Escherichia coli, in the series with Candida and in the series on Aspergillus was inactive.
In the case of `CC(C)(C)OC(=O)N[C@@H](Cc1c[nH]c(-c2ccc(C(C)(C)C)cc2)n1)C(=O)N[C@@H](Cc1c[nH]c2ccccc12)C(=O)N[C@@H](Cc1c[nH]c(-c2ccc(C(C)(C)C)cc2)n1)C(=O)NCc1ccccc1`, the IC50 with Cryptococcus neoformans is over 20 µg/mL. Moreover, the Activity in the series on SK-OV-3, in the series on SK-MEL, with BT-549, with LLC-PK1 and in the series on Vero was over 10 µg/mL in each case. For the same compound, the result in the series on Escherichia coli, in the series on Candida and in the series with Aspergillus was inactive.
On to `Cc1ccc(-c2nc(C[C@H](NC(=O)OC(C)(C)C)C(=O)N[C@@H](Cc3c[nH]c4ccccc34)C(=O)N[C@@H](Cc3c[nH]c(-c4ccc(C)cc4)n3)C(=O)NCc3ccccc3)c[nH]2)cc1`, for which inhibition in the series on Cryptococcus neoformans was half-maximal at 12.6 µg/mL (≈ 14.9 µM) (IC50). In addition, the MFC against Cryptococcus neoformans is over 20 µg/mL. The compound also yielded an MIC against Cryptococcus neoformans of over 20 µg/mL. Moreover, the Activity with SK-OV-3, in the series on SK-MEL, with BT-549, in the series on LLC-PK1 and in the series with Vero was over 10 µg/mL each time. Further, the outcome in the series on Escherichia coli, in the series with Candida and with Aspergillus was inactive.
